These results are taken from ChEMBL document CHEMBL1149653, “Hydroxyethylene isosteres of selective neuronal nitric oxide synthase inhibitors” (Bioorg Med Chem, 2007).

Assay [1] has as its target Nitric oxide synthase 1 (Rattus norvegicus, UniProt P29476). Put plainly: Inhibition of recombinant rat brain nNOS expressed in Escherichia coli.
For assay [2], the target named is T1, Nitric oxide synthase, inducible (Mus musculus, UniProt P29477).
T1 sequence (P29477 whole entry): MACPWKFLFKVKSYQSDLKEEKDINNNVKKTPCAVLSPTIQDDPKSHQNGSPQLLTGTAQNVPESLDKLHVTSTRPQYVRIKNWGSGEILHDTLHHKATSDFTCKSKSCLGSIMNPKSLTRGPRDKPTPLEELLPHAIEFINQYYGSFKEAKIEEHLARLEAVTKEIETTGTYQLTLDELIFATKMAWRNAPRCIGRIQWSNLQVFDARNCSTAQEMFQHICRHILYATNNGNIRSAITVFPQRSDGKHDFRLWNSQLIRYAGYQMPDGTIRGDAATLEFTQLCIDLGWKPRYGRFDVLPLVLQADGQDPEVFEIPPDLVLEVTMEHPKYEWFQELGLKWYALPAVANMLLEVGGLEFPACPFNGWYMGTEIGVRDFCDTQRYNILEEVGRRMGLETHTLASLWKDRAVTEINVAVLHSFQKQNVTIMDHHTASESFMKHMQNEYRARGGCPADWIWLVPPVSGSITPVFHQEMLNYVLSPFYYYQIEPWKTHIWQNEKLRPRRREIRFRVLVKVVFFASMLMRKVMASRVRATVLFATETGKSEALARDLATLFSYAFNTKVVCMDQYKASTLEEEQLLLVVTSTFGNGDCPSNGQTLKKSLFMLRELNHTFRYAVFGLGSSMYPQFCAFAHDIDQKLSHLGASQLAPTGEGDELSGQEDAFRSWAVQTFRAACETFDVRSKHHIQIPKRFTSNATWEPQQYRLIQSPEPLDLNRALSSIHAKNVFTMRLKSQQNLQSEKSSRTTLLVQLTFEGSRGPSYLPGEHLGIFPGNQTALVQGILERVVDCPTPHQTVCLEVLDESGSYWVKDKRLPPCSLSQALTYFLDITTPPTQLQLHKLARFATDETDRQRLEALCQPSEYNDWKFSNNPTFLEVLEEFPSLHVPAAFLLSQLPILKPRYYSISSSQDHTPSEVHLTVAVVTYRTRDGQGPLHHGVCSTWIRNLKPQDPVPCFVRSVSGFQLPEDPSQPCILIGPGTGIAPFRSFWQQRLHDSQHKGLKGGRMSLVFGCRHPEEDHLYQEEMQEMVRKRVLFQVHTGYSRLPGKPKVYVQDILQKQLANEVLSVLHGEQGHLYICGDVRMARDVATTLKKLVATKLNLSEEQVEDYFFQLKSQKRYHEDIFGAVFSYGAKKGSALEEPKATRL
Put plainly: Inhibition of recombinant mouse macrophage iNOS expressed in Escherichia coli. The method in brief: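 Enzyme purified from E. coli, added to start the reaction. Conditions: 30 °C, 100 mM Hepes pH 7.4, 10 µM L-arginine, 100 µM DTT, 100 µM NADPH, 6.5 µM H4B, […], no added Ca2+ or calmodulin. NO capture was read as the A400 rise over 1 min.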

Assay [3] has as its target T2, Nitric oxide synthase 3 (Bos taurus, UniProt P29473).
T2 sequence (P29473 whole entry): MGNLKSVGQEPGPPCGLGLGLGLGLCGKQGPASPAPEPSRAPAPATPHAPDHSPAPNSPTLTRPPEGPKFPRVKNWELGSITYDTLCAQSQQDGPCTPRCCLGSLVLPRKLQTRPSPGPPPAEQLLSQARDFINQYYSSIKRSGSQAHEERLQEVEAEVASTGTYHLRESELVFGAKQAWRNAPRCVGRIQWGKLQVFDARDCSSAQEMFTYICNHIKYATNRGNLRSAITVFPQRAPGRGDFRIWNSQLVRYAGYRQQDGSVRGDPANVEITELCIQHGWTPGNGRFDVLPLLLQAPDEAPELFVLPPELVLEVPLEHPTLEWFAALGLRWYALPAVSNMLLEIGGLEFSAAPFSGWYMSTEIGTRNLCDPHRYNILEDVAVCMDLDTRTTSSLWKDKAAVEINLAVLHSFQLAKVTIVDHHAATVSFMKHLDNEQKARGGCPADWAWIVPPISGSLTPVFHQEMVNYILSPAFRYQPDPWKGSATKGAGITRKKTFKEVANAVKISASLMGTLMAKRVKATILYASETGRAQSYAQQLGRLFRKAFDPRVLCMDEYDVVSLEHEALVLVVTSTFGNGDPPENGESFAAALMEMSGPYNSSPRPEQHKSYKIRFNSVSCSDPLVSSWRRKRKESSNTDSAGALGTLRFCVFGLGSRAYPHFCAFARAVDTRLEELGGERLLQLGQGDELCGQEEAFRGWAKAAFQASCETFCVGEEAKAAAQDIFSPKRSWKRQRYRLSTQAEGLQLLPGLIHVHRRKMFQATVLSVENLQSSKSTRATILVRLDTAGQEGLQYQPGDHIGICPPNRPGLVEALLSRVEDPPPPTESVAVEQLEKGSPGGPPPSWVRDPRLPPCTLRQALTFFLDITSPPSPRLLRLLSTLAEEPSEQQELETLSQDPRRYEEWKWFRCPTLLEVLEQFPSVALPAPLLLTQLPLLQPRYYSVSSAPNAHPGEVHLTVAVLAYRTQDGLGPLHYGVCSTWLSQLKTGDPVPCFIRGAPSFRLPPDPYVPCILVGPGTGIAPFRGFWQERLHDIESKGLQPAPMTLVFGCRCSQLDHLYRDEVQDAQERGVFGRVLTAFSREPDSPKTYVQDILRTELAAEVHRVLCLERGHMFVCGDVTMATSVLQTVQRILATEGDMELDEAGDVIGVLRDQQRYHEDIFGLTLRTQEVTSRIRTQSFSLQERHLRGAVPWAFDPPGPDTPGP
Put plainly: Inhibition of recombinant bovine eNOS expressed in Escherichia coli.

The nature of assay [4]: Selectivity for nNOS over eNOS.
Assay [5] is described as follows: Selectivity for nNOS over iNOS.

Molecules are shown by their SMILES.

Sequence of Nitric oxide synthase 1 (P29476 whole entry): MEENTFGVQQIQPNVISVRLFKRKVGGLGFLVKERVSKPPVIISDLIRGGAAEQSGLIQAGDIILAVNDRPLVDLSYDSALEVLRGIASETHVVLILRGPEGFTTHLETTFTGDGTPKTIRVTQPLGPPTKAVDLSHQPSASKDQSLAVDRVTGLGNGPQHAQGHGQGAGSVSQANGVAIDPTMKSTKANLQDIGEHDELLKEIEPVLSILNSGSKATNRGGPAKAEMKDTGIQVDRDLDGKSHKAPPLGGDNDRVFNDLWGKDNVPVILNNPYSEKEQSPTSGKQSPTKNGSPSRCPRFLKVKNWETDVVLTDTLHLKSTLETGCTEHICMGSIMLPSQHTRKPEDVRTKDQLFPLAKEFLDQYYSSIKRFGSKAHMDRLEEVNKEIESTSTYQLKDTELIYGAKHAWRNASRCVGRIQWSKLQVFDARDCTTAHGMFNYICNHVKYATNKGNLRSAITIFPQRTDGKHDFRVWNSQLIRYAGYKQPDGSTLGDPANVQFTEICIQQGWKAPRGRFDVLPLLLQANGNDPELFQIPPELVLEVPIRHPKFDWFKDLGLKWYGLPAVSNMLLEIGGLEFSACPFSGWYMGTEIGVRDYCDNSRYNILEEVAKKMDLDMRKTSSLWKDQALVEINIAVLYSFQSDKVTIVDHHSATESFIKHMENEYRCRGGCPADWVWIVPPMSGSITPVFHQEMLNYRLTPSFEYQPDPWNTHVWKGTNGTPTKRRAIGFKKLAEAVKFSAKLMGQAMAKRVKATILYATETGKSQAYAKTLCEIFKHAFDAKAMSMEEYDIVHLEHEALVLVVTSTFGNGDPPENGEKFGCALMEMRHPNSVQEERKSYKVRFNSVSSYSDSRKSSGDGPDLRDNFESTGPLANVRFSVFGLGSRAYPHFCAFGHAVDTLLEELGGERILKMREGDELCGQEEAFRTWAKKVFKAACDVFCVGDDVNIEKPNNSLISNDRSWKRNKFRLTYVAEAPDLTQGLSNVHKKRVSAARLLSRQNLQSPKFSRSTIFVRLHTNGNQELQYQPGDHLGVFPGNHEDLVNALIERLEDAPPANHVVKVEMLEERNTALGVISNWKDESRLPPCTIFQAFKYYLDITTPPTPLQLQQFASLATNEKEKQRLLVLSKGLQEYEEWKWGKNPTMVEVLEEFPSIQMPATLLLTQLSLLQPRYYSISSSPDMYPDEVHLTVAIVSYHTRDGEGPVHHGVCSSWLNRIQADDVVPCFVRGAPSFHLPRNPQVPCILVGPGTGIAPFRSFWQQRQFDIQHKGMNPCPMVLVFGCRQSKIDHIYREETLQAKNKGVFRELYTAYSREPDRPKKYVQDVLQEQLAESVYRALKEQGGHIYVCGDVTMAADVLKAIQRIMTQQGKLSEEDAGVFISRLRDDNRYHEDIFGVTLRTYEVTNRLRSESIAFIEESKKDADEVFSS

Take `NC(=NCCC[C@H](N)C[C@H](O)CCO)N[N+](=O)[O-]`: the IC50 in assay [1] worked out at 168 µM; in assay [2], 1290 µM; in assay [3], 1.66 mM.

For the compound `N=C(NCCC[C@H](N)C[C@H](O)CCO)N[N+](=O)[O-]`, the Ratio IC50 in assay [4] turned out to be 9.9; in assay [5], 7.7.

For `N=C(NCCC[C@H](N)C[C@H](O)CCCN)N[N+](=O)[O-]`, the IC50 in assay [1] amounted to 6.8 µM; in assay [2], 313 µM; in assay [3], 1.53 mM. For the same compound, the inhibitory constant (Ki) in assay [1] came to 830 nM. The Ratio IC50 in assay [4] turned out to be 225; in assay [5], 33.

In the case of `N=C(NCCC[C@H](N)C[C@@H](O)CCCO)N[N+](=O)[O-]`, the Ratio IC50 was determined as 10.1 in assay [4] and 2.1 in assay [5].

Take `N=C(NCCC[C@H](N)C[C@H](O)CCN)N[N+](=O)[O-]`: the Ratio IC50 in assay [4] worked out at 143; in assay [5] it was 18.

`NC(=NCCC[C@H](N)C[C@@H](O)CCCO)N[N+](=O)[O-]`: the results for the IC50 in assay [1], in assay [2] and in assay [3] were 255 µM, 524 µM and 2.58 mM, respectively.

Turning to `N=C(NCCC[C@H](N)C[C@H](O)CCCO)N[N+](=O)[O-]`, the IC50 in assay [1] turned out to be 490 µM; in assay [2] it was 266 µM; in assay [3], 0.879 mM. Moreover, the Ratio IC50 came out at 1.8 in assay [4] and 0.54 in assay [5].

For the compound `NCC[C@@H](O)C[C@@H](N)CCCN=C(N)N[N+](=O)[O-]`, the IC50 in assay [1] was determined as 9.4 µM; in assay [2], 167 µM; in assay [3] it was 1.34 mM. The Ki in assay [1] is 1100 nM.

Regarding `N=C(NCCC[C@H](N)C[C@@H](O)CCCN)N[N+](=O)[O-]`, the values for the Ratio IC50 in assay [4] and in assay [5] were 59 and 15, respectively.

Regarding `NC(=NCCC[C@H](N)C[C@@H](O)CCO)N[N+](=O)[O-]`, the IC50 in assay [1] was determined as 106 µM; in assay [2], 331 µM; in assay [3], 1.09 mM.

Take `N=C(NCCC[C@H](N)C[C@@H](O)CCN)N[N+](=O)[O-]`: the results for the IC50 in assay [1], in assay [2] and in assay [3] were 2.4 µM, 257 µM and 1.14 mM, respectively. Also, in assay [1], the Ki turned out to be 290 nM. Besides, the Ratio IC50 stood at 475 in assay [4] and 107 in assay [5].

For `NCCC[C@H](O)C[C@@H](N)CCCN=C(N)N[N+](=O)[O-]`, the figures for the IC50 in assay [1], in assay [2] and in assay [3] were 23.5 µM, 361 µM and 1.39 mM, respectively. In addition, in assay [1], the Ki is 2800 nM.

With `N=C(NCCC[C@H](N)C[C@@H](O)CCO)N[N+](=O)[O-]`, the Ratio IC50 in assay [4] is 10.2; in assay [5], 3.1.

For orientation: IC50 means the concentration at which inhibition is half-maximal. By Ki is commonly meant a measure of affinity in units of concentration, obtained from inhibition or displacement.
